Data as given in ChEMBL document CHEMBL2331365, “Discovery of novel 2-hydroxydiarylamide derivatives as TMPRSS4 inhibitors” (Bioorg Med Chem Lett, 2013).
pIC50: −log10 of the molar value. Structures can show the parent of a compound that is named as a salt.

system: not listed separately; experiment: Cytotoxicity against human SW480 cells overexpressing TMPRSS4 assessed as cell viability at 0.1 uM after 2 days by CCK-8 assay; format: cell-based; details: read-out: Activity
In short: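 Seeded at 10,000 cells/well, exposed to 0.1 µM compound or none at 37 °C for 2 days; CCK-8 reagent added and absorbance read at 450 nm. Higher value taken as lower cytotoxicity.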

SMILES | viability at 48 h, 0.1 µM
O=C(Nc1cc(Br)cc(C(F)(F)F)c1)c1cc(Cl)ccc1O | 93%
Cc1c(C(F)(F)F)cc(NC(=O)c2cc(Cl)ccc2O)cc1C(F)(F)F | 90%
O=C(Nc1cc(C(F)(F)F)c(Br)c(C(F)(F)F)c1)c1cc(Cl)ccc1O | 89%
O=C(Nc1cc(C(F)(F)F)cc(C(F)(F)F)c1)c1cc([N+](=O)[O-])ccc1O | 96%
O=C(Nc1cc(C(F)(F)F)cc(C(F)(F)F)c1)c1cc(Cl)ccc1O [IMD-0354] | 90%

target: T1, Transmembrane protease serine 4 (Homo sapiens, UniProt Q9NRS4); experiment: Inhibition of N-terminal His6-tagged recombinant TMPRSS4 (unknown origin) fused with enterokinase cleavage sequence DYKDDDGDYKDDDDK expressed in Escherichia coli BL21 (DE3) using Z-Phe-Arg-7-amido-4-methylcoumarin hydrochloride as substrate by fluorometric analysis; details: not given
T1 sequence (Q9NRS4 whole entry, the tested form may be a part): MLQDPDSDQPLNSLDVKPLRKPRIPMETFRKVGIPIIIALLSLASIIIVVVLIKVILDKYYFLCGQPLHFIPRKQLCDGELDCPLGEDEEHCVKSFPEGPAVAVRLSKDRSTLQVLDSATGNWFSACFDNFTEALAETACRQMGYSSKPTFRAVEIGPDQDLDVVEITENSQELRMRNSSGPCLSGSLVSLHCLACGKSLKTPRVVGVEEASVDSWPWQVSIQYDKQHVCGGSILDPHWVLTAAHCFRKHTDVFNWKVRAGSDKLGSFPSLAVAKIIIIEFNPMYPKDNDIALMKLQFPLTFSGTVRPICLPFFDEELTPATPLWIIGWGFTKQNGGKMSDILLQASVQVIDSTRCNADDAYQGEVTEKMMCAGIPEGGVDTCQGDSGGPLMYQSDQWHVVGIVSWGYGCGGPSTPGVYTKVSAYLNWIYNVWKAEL

SMILES | pIC50
NCCc1ccc(S(=O)(=O)F)cc1 [4-AMINOETHYLBENZENESULFONYL FLUORIDE HYDROCHLORIDE] | 4.41
COc1c(C(F)(F)F)cc(NC(=O)c2cc(Cl)ccc2O)cc1C(F)(F)F | 4.92
O=C(Nc1cc(Br)cc(C(F)(F)F)c1)c1cc(Cl)ccc1O | 4.92
O=C(Nc1cc(Cl)cc(Cl)c1)c1cc(Cl)ccc1O | 4.72
Cc1c(C(F)(F)F)cc(NC(=O)c2cc(Cl)ccc2O)cc1C(F)(F)F | 5.00
O=C(Nc1ccc(C(F)(F)F)cn1)c1cc(Cl)ccc1O | < 4.00
COc1ccc(O)c(C(=O)Nc2cc(C(F)(F)F)cc(C(F)(F)F)c2)c1 | 4.54
O=C(Nc1cc(C(F)(F)F)ccc1C(F)(F)F)c1cc(Cl)ccc1O | 4.70
O=C(Nc1cc(C(F)(F)F)cc(C(F)(F)F)c1)c1ccc(Cl)cc1O | 4.92
O=C(Nc1cc(C(F)(F)F)ccc1F)c1cc(Cl)ccc1O | 4.55
O=C(Nc1ccc(C(F)(F)F)c(C(F)(F)F)c1)c1cc(Cl)ccc1O | 4.89
O=C(Nc1ccc(Cl)nc1)c1cc(Cl)ccc1O | < 4.00
O=C(Nc1ccc(Br)c(C(F)(F)F)c1)c1cc(Cl)ccc1O | 4.52
O=C(Nc1cc(C(F)(F)F)cc(C(F)(F)F)c1)c1cc(Cl)ccc1OCc1ccccc1 | < 4.00
O=C(Nc1ccnc(Cl)c1)c1cc(Cl)ccc1O | < 4.00
O=C(Nc1ccc(Cl)c(C(F)(F)F)c1)c1cc(Cl)ccc1O | 4.46
O=C(Nc1ccccc1)c1cc(Cl)ccc1O | 4.30
O=C(Nc1cc(Cl)c(Cl)c(Cl)c1)c1cc(Cl)ccc1O | < 4.00
O=C(Nc1cc(C(F)(F)F)c(Br)c(C(F)(F)F)c1)c1cc(Cl)ccc1O | 5.22
O=C(Nc1cc(C(F)(F)F)cc(C(F)(F)F)c1)c1cc([N+](=O)[O-])ccc1O | 4.92

SMILES | pIC50
O=C(Nc1cc(C(F)(F)F)cc(C(F)(F)F)c1)c1ccc2ccccc2c1O | < 4.00
O=C(NCc1cc(C(F)(F)F)cc(C(F)(F)F)c1)c1cc(Cl)ccc1O | 4.74
N#Cc1ccc(O)c(C(=O)Nc2cc(C(F)(F)F)cc(C(F)(F)F)c2)c1 | 4.72
O=C(Nc1cc(C(F)(F)F)cc(C(F)(F)F)c1)c1cccc(Cl)c1O | 4.92
O=C(Nc1cc(C(F)(F)F)cc(C(F)(F)F)c1)c1cc(Cl)cnc1O | < 4.00
Cc1ccc(O)c(C(=O)Nc2cc(C(F)(F)F)cc(C(F)(F)F)c2)c1 | 4.55
Cc1cc(C)cc(NC(=O)c2cc(Cl)ccc2O)c1 | 4.41
COc1cc(NC(=O)c2cc(Cl)ccc2O)cc(C(F)(F)F)c1 | 4.80
CC(=O)Oc1ccc(Cl)cc1C(=O)Nc1cc(C(F)(F)F)cc(C(F)(F)F)c1 | < 4.00
O=C(Nc1cc(C(F)(F)F)cc(C(F)(F)F)c1)c1cc(Br)ccc1O | 4.89
NC(=O)c1ccc(O)c(C(=O)Nc2cc(C(F)(F)F)cc(C(F)(F)F)c2)c1 | < 4.00
O=C(Nc1cc(C(F)(F)F)cc(C(F)(F)F)c1)c1ccccc1O | < 4.00
N#Cc1ccc(NC(=O)c2cc(Cl)ccc2O)nc1 | 4.10
N#Cc1ccc(NC(=O)c2cc(Cl)ccc2O)cc1 | 4.12
O=C(Nc1ncccn1)c1cc(Cl)ccc1O | < 4.00
O=C(Nc1cnc2ccccc2c1)c1cc(Cl)ccc1O | 4.07
O=C(Nc1cc(C(F)(F)F)cc(C(F)(F)F)c1)c1cc(F)ccc1O | 4.54
O=C(Nc1cccc(C(F)(F)F)c1)c1cc(Cl)ccc1O | 4.89
O=C(Nc1cc(C(F)(F)F)cc(C(F)(F)F)c1)c1cc(Cl)ccc1O [IMD-0354] | 4.96
O=C(Nc1cc(C(F)(F)F)cc(C(F)(F)F)c1)c1c[nH]c2ccccc2c1=O | < 4.00

target: T1, Transmembrane protease serine 4; experiment: Inhibition of TMPRSS4 in human SW480 cells assessed as inhibition of cell invasion at 0.1 uM relative to control; format: cell-based; details: not given
In short: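 SW480 cells overexpressing TMPRSS4 (clone T19) left to invade reconstituted basement membrane (Matrigel) with 0.1 µM compound present. Invasion expressed as percent inhibition relative to DMSO negative control.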

SMILES | inhibition
O=C(Nc1cc(Br)cc(C(F)(F)F)c1)c1cc(Cl)ccc1O | 43%
Cc1c(C(F)(F)F)cc(NC(=O)c2cc(Cl)ccc2O)cc1C(F)(F)F | 43%
O=C(Nc1cc(C(F)(F)F)c(Br)c(C(F)(F)F)c1)c1cc(Cl)ccc1O | 53%
O=C(Nc1cc(C(F)(F)F)cc(C(F)(F)F)c1)c1cc([N+](=O)[O-])ccc1O | 26%
O=C(Nc1cc(C(F)(F)F)cc(C(F)(F)F)c1)c1cc(Cl)ccc1O [IMD-0354] | 45%
